Assay results from ChEMBL document CHEMBL2150858 (J Med Chem, 2011).
Values after ≈ are worked out from the molar mass of the structure shown. Blank lines part the entries; values can stand above or below the molecule they belong to. Active and inactive are the calls of the source. The rule behind the calls is not given here.

Key:
Interstitial collagenase = Interstitial collagenase (Homo sapiens, UniProt P03956); test: Inhibition of MMP1
[1] = target: T1, 72 kDa type IV collagenase (Homo sapiens, UniProt P08253); test: Inhibition of MMP2
Procedure, shortened: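 Fluorogenic substrate assay on MMP-2 (5 ng/mL enzyme solution) in TNC buffer (50 mM Tris-HCl pH 7.5, 150 mM NaCl, 10 mM CaCl2, 0.05% Brij-35). Enzyme preincubated with compound for 10 min at 37 °C, then substrate solution (10 μM) added. Fluorescence read at ex 328/em 393 nm after 3 h at 37 °C. An enzyme-free blank was subtracted; batimastat served as positive control and 1% DMSO as negative.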
Target sequence in this assay (P08253 whole entry): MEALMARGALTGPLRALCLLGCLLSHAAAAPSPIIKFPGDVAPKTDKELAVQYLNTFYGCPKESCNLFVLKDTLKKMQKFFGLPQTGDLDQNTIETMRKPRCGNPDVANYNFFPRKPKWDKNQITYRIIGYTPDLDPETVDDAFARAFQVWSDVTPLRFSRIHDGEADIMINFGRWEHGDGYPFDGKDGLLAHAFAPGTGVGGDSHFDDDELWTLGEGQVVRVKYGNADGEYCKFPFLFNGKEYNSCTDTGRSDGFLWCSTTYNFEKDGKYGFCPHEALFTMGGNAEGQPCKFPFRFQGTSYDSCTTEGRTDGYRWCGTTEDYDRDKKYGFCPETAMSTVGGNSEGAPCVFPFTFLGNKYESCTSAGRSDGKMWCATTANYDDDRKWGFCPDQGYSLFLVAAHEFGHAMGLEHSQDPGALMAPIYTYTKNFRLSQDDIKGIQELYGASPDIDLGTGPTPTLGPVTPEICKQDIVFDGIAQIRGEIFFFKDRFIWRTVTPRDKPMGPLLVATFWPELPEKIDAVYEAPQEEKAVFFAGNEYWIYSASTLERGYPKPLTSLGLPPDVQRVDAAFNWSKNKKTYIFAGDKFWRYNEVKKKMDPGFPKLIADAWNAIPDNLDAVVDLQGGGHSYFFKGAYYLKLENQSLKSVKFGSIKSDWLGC

Collagenase 3 = Collagenase 3 (Homo sapiens, UniProt P45452); test: Inhibition of MMP13
[2] = target: T1, 72 kDa type IV collagenase; test: Inhibition of human recombinant MMP2 using MOCAc-Pro-Leu-Gly-Leu-A2pr(Dnp)-Ala-Arg- NH2 as substrate preincubated for 10 mins measured after 3 hrs by fluorescence assay
Procedure, shortened: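 Fluorogenic MMP-2 inhibition in TNC buffer (50 mM Tris-HCl pH 7.5, 150 mM NaCl, 10 mM CaCl2, 0.02% NaN3, 0.05% Brij-35). Enzyme stock 5 ng/mL preincubated with compound 10 min at 37 °C. Reaction started with substrate solution (10 μM), incubated 3 h at 37 °C. Read at ex 328/em 393 nm. No-enzyme blank subtracted. Batimastat positive control; 1% DMSO negative control.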
Target sequence in this assay (P08253 whole entry): as above

[3] = target: Macrophage metalloelastase (Homo sapiens, UniProt P39900); test: Inhibition of MMP12
[4] = target: T2, Matrix metalloproteinase-14 (Homo sapiens, UniProt P50281); test: Inhibition of MMP14 using MOCAc-Pro-Leu-Gly-Leu-A2pr(Dnp)-Ala-Arg- NH2 as substrate preincubated for 10 mins measured after 3 hrs by fluorescence assay
Procedure, shortened: (§1)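 Fluorogenic MMP assay (modified Knight method) in TNC buffer: 50 mM Tris-HCl pH 7.5, 150 mM NaCl, 10 mM CaCl2, 0.05% Brij-35. Enzyme stock was 5 ng/mL for MMP-2 and 40 ng/mL for MT1-MMP, preincubated with sample 10 min at 37 °C. Substrate solution at 10 μM was added, then incubated 3 h at 37 °C. Fluorescence read at ex 328/em 393 nm; a no-enzyme blank was subtracted. Controls were batimastat and 1% DMSO.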

[5] = target: Dual specificity tyrosine-phosphorylation-regulated kinase 1A (Rattus norvegicus, UniProt Q63470); test: Inhibition of rat recombinant GST-fused DYRK1A expressed in Escherichia coli using [gamma-32P] ATP after 30 mins by scintillation counting
Procedure, shortened: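 DYRK1A purified by glutathione-agarose affinity chromatography. Product captured on P81 phosphocellulose and washed in phosphoric acid. Blank subtracted; activity expressed as % of uninhibited.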

[6] = target: Matrix metalloproteinase-9 (Homo sapiens, UniProt P14780); test: Inhibition of MMP9
Neutrophil collagenase = Neutrophil collagenase (Homo sapiens, UniProt P22894); test: Inhibition of MMP8
[7] = target: Casein kinase I isoform alpha (Sus scrofa, UniProt O19175); test: Inhibition of porcine brain CK1 using RRKHAAIGpSAYSITA as substrate
[8] = target: T3, Serine/threonine-protein kinase pim-1 (Homo sapiens, UniProt P11309); test: Inhibition of human recombinant PIM1 using [gamma-32P] ATP after 30 mins by scintillation counting
Procedure, shortened: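 Human recombinant Pim1 was run with histone H1 substrate under the CDK1/CDK5 conditions: 15 μM [γ-32P]ATP at 30 °C for 30 min. Phosphocellulose filter binding and scintillation counting followed. Activity was expressed as % of maximal after blank subtraction, with DMSO controls.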
Target sequence in this assay (P11309 whole entry): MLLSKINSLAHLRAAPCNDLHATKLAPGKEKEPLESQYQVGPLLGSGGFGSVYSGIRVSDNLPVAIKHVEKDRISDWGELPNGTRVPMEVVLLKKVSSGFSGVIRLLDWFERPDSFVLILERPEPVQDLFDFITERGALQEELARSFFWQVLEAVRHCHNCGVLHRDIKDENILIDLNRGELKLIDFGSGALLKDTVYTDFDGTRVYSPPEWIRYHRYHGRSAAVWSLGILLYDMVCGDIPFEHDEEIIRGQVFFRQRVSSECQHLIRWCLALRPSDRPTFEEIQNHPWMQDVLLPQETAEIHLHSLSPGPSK

Malme-3M = test: Induction of cell growth in human MALME-3M cells at 10 uM; type: functional
Aorta [9] = test: Antiangiogenic activity in Fischer rat aorta fragments assessed as vessel outgrowth after 5 days; type: functional, tissue-based; conditions: 120 h
Procedure, shortened: (§2)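 Thoracic aorta rings (1 mm cross-sections) from 3–9 month-old female Fischer rats, each embedded in fibrin gel with 5 μg/mL aprotinin. Compound added from DMSO stock, max final 100 μg/mL, six replicates; 0.1% DMSO vehicle control. Grown 5 days at 37 °C in 5% CO2, medium changed on day 4. On day 5, microvessel outgrowth was scored manually at 40× as percent of field occupied.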

NCI60 = test: Growth inhibition of human NCI60 cells at 1 to 10 uM; type: functional, cell-based
[10] = target: T1, 72 kDa type IV collagenase; test: Inhibition of human recombinant MMP2 using MOCAc-Pro-Leu-Gly-Leu-A2pr(Dnp)-Ala-Arg- NH2 as substrate at 20 ug/ml preincubated for 10 mins measured after 3 hrs by fluorescence assay; procedure, shortened: as §1
CAKI-1 = test: Growth inhibition of human Caki1 cells at 10 uM; type: functional; conditions: read-out: GI
[11] = Binding affinity to DYRK2 assessed as ATP binding remaining at 10 uM
Procedure, shortened: (§3)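 Ambit phage-display competition binding against immobilized ATP-site ligands. Kinase-tagged T7 phage or HEK-293-expressed DNA-tagged kinases were incubated with liganded streptavidin beads and compound at 10 μM, 1 h at room temperature with shaking. After washing, retained kinase was quantified; readout is percent of control binding remaining.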

[12] = Toxicity in human M14 cells; type: cell-based; conditions: read-out: LD50 (the source's name)
Procedure, shortened: (§4)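 NCI-60 human cancer cell line screen, two-stage. All lines first receive a single 10 μM dose. Selected compounds then go to a five-concentration assay spanning 100 μM to 10 nM, with 48 h exposure. LD50 (cell kill) is derived from the dose-response and kept separate from GI50 (growth retardation without cell death).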

Aorta [13] = test: Antiangiogenic activity in Fischer rat aorta fragments assessed as vessel outgrowth at 1 ug/mL after 5 days; type: functional; conditions: 120 h; procedure, shortened: as §2
[14] = target: Non-receptor tyrosine-protein kinase TYK2 (Homo sapiens) (UniProt P29597); test: Binding affinity to JH domain of TYK2 assessed as ATP binding remaining at 10 uM; procedure, shortened: as §3
[15] = Toxicity in human SK-MEL-5 cells; type: cell-based; conditions: read-out: LD50 (the source's name); procedure, shortened: as §4
[16] = Inhibition of GSK3 at 100 uM
Aorta [17] = test: Antiangiogenic activity in Fischer rat aorta fragments assessed as vessel outgrowth at 100 ug/mL after 5 days; type: functional; conditions: 120 h; procedure, shortened: as §2
Aorta [18] = test: Antiangiogenic activity in Fischer rat aorta fragments assessed as vessel outgrowth at 10 ug/mL after 5 days; type: functional; conditions: 120 h; procedure, shortened: as §2
[19] = target: T2, Matrix metalloproteinase-14; test: Inhibition of MMP14 using MOCAc-Pro-Leu-Gly-Leu-A2pr(Dnp)-Ala-Arg- NH2 as substrate at 20 ug/ml preincubated for 10 mins measured after 3 hrs by fluorescence assay; procedure, shortened: as §1
[20] = Toxicity in human Caki1 cells; type: cell-based, CAKI-1; conditions: read-out: LD50 (the source's name); procedure, shortened: as §4
[21] = target: T3, Serine/threonine-protein kinase pim-1; test: Inhibition of human recombinant PIM1 using [gamma-32P] ATP at 100 uM after 30 mins by scintillation counting
Procedure, shortened: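 Recombinant human Pim1 assayed as for CDK1/CDK5: histone H1 substrate, 15 μM [γ-32P]ATP final, 30 °C. Read by P81 filter binding and scintillation counting; activity expressed as percent of no-inhibitor control after blank subtraction.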
Target sequence in this assay (P11309 whole entry, looked up): as the sequence (P11309 whole entry) above

[22] = target: Protein kinase C epsilon type (Homo sapiens, UniProt Q02156); test: Binding affinity to PRKCE
Procedure, shortened: (§5)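 Competition binding run by Ambit. They were mixed with ligand-loaded streptavidin magnetic beads and compound (40× DMSO stocks) in SeaBlock/PBS/Tween/DTT buffer. Incubation was 1 h at room temperature, then beads were washed. KD was determined from 11 concentrations plus a blank, in duplicate. A value of 40000 nM indicates no binding.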

[23] = target: Mitogen-activated protein kinase kinase kinase 19 (Homo sapiens) (UniProt Q56UN5); test: Binding affinity to YSK4 assessed as ATP binding remaining at 10 uM; procedure, shortened: as §3
[24] = Toxicity in human IGROV1 cells; type: cell-based, IGROV-1; conditions: read-out: LD50 (the source's name); procedure, shortened: as §4
[25] = target: Dual specificity tyrosine-phosphorylation-regulated kinase 1A (Homo sapiens) (UniProt Q13627); test: Binding affinity to DYRK1A assessed as ATP binding remaining at 10 uM; procedure, shortened: as §3
[26] = target: Calcium/calmodulin-dependent protein kinase type II subunit gamma (Homo sapiens, UniProt Q13555); test: Binding affinity to CAMK2G
Procedure, shortened: (§6)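 Compounds were diluted from 40× DMSO stocks, 11 concentrations plus blank in duplicate. Incubation 1 h at room temperature with shaking in SeaBlock/PBS/Tween 20/DTT buffer, then bead wash. Kd determined; 40000 nM denotes no binding.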

[27] = target: Calcium/calmodulin-dependent protein kinase kinase 1 (Homo sapiens, UniProt Q8N5S9); test: Binding affinity to CAMKK1; procedure, shortened: as §5
Aorta [28] = test: Antiangiogenic activity in Fischer rat aorta fragments assessed as vessel outgrowth at 100 ug/mL after 5 days relative to PI-88; type: functional
Aorta [29] = test: Antiangiogenic activity in Fischer rat aorta fragments assessed as vessel outgrowth at 0.1 ug/mL after 5 days; type: functional; conditions: 120 h; procedure, shortened: as §2
[30] = target: Calcium/calmodulin-dependent protein kinase kinase 2 (Homo sapiens, UniProt Q96RR4); test: Binding affinity to CAMKK2; procedure, shortened: as §6
Aorta [31] = test: Antiangiogenic activity in Fischer rat aorta fragments assessed as vessel outgrowth at 100 ug/mL after 5 days relative to ageladine-A sulfate; type: functional
[32] = Toxicity in human NCI-H460 cells; type: cell-based; conditions: read-out: LD50 (the source's name); procedure, shortened: as §4

Casein kinase I isoform alpha, sequence (O19175 whole entry, canonical isoform): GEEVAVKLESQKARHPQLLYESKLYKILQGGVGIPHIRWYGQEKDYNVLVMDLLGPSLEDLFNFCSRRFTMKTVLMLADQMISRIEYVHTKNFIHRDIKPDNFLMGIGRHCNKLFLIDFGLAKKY
Calcium/calmodulin-dependent protein kinase type II subunit gamma, sequence (Q13555 whole entry): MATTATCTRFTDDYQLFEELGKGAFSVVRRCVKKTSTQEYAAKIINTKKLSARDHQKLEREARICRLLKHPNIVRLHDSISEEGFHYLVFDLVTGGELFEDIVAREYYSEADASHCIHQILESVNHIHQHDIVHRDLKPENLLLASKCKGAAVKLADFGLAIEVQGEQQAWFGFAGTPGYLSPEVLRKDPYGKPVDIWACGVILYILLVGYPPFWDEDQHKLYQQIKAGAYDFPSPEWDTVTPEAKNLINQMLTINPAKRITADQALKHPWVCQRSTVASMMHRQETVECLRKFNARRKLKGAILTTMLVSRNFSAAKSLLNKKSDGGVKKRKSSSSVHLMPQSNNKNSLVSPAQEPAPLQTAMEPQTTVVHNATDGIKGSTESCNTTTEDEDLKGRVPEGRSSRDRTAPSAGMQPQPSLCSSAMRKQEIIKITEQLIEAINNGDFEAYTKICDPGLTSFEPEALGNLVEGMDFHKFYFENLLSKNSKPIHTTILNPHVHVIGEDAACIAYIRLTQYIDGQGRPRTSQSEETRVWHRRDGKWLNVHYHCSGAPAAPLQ
Calcium/calmodulin-dependent protein kinase kinase 1, sequence (Q8N5S9 whole entry, the tested form may be a part): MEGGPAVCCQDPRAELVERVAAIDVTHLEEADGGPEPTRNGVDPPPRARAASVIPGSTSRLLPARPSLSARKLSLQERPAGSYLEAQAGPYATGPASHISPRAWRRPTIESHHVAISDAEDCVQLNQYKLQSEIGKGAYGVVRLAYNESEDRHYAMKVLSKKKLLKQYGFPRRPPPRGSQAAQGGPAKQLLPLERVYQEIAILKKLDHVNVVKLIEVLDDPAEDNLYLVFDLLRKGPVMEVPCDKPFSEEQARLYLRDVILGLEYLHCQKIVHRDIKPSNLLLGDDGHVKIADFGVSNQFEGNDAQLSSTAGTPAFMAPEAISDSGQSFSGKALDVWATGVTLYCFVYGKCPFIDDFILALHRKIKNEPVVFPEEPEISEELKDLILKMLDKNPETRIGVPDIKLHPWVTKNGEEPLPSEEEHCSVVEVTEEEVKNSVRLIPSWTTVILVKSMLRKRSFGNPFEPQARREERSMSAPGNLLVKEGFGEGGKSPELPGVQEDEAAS
Matrix metalloproteinase-9, sequence (P14780 whole entry): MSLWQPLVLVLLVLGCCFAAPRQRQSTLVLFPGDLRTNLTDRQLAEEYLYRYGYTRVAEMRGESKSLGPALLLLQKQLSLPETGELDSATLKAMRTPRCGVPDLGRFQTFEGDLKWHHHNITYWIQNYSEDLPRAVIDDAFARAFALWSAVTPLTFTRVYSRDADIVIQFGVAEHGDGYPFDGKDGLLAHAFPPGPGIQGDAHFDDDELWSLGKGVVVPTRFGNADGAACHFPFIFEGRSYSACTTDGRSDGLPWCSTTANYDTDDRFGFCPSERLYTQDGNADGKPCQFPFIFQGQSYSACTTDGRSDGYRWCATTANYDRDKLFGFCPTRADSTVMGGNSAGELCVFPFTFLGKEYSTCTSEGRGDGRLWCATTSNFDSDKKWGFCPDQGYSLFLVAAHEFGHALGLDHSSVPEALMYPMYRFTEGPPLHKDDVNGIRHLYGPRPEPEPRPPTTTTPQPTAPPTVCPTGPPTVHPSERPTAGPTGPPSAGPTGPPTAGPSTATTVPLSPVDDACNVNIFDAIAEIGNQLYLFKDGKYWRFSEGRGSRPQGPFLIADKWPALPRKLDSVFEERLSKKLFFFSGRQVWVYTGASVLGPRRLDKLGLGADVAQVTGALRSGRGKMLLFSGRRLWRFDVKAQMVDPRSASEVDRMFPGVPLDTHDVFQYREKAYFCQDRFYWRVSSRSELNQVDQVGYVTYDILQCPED
Protein kinase C epsilon type, sequence (Q02156 whole entry): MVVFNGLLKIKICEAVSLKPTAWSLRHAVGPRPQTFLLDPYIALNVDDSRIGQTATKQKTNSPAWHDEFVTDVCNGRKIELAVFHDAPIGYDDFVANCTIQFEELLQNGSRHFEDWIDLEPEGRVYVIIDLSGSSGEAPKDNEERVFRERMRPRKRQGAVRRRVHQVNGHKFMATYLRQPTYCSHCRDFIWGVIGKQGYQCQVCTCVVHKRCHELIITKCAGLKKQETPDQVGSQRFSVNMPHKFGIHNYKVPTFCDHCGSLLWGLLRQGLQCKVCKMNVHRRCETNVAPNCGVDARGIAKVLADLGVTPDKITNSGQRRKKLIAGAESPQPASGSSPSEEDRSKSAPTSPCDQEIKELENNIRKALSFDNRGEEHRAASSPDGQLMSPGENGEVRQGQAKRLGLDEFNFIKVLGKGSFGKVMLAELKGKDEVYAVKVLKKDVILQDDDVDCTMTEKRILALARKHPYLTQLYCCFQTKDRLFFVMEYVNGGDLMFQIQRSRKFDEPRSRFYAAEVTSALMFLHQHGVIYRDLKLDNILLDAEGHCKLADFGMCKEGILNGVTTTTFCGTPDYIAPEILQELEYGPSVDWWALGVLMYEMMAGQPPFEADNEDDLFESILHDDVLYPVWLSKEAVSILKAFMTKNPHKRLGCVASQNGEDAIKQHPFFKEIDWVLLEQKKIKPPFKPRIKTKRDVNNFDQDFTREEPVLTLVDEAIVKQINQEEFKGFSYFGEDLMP
Interstitial collagenase, sequence (P03956 whole entry): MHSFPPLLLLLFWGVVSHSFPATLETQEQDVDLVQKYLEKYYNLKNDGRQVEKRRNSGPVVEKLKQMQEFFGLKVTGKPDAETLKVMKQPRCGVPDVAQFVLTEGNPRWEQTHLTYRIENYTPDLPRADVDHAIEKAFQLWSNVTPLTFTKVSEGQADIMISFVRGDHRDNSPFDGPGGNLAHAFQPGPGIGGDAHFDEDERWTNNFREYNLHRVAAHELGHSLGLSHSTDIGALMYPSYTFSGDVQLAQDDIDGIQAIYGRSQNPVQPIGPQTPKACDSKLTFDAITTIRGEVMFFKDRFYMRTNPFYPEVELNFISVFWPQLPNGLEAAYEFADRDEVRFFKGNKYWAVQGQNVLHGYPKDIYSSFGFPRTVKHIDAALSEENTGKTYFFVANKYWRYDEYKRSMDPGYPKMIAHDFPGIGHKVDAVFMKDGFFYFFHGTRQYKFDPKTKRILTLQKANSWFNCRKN
Macrophage metalloelastase, sequence (P39900 whole entry): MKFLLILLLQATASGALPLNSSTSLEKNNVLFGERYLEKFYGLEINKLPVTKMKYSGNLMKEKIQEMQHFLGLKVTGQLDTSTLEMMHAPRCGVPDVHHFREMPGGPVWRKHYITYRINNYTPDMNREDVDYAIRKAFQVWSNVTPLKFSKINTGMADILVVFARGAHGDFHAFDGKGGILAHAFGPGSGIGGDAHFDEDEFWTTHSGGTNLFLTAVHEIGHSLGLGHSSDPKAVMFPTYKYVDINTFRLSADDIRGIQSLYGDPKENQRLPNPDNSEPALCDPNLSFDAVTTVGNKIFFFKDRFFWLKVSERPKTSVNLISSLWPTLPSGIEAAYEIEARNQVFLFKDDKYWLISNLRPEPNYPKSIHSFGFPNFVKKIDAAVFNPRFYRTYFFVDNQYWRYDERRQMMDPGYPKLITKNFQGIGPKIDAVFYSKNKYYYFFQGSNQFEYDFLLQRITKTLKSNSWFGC

IC50 (Interstitial collagenase): 5.6 µM | IC50 [1]: 3.36 µM | IC50 (Collagenase 3): 1.32 µM | IC50 [2]: 4.76 µM | IC50 [3]: 0.924 µM | IC50 [4]: 0.56 µM | IC50 [5]: 30 µM | IC50 [6]: 2.21 µM | IC50 (Neutrophil collagenase): 1.09 µM | IC50 [7]: 50 µM | IC50 [8]: 10 µM
SMILES: Nc1nc2c(-c3cc(Br)c(Br)[nH]3)nccc2[nH]1 [AGELADINE A]

SMILES: Nc1nc2c(-c3ccccn3)nccc2[nH]1
Activity (Malme-3M): 30% | IC50 (Aorta [9]): 8 µg/mL (≈ 37.9 µM) | growth inhibition (GI) (NCI60): Active | inhibition [10]: 22% | inhibition of growth at 10 µM (CAKI-1): 95% | Activity [11]: Active | CC50 [12]: 25 µM | inhibition at 1 µg/mL (Aorta [13]): 16% | Activity [14]: Active | CC50 [15]: 25 µM | inhibition [16]: inactive | inhibition at 100 µg/mL (Aorta [17]): 100% | inhibition at 10 µg/mL (Aorta [18]): 56% | inhibition [19]: 6% | CC50 [20]: 25 µM | inhibition [21]: inactive | Kd [22]: 40 µM | Activity [23]: Active | IC50 [7]: 10 µM | CC50 [24]: 25 µM | Activity [25]: Active | Kd [26]: 40 µM | Kd [27]: 40 µM | fold change (FC) (Aorta [28]): 14 | inhibition at 0.1 µg/mL (Aorta [29]): 4% | Kd [30]: 40 µM | fold change (FC) (Aorta [31]): 3 | CC50 [32]: 25 µM
